Results from publication PMC8245904 (Acta Pharmaceutica Sinica. B, 2021).
Like-named read-outs stand apart in the source and are kept apart here.

Key:
[1] = rat single-pass intestinal perfusion; format: in vivo; details: with EDTA at 1 mg/mL or the two hypotonic (100 mOsm) perfusion solutions with or without lidocaine; rat SPIP, n = 6
[2] = compatibility/stability of study drugs in perfusion solution; format: physicochemical; details: solution pH 6.5, 37 °C; for concentration in perfusion solution, after: after 4 h; for concentration in perfusion solution, before: before 4 h
[3] = cited from earlier work; for basal permeability: recent rat SPIP study with transcellular PEs; for effect of transcellular PEs on jejunal permeability: sodium dodecyl sulfate (SDS) and caprate, rat SPIP in vivo
[4] = n-octanol-water coefficient; ref 22 (enalaprilat), ref 23 (hexarelin); cited from earlier work
[5] = ref 22 (enalaprilat), ref 23 (hexarelin); cited from earlier work
[6] = cited from earlier work
[7] = blood-to-lumen jejunal 51Cr-EDTA clearance; format: in vivo; details: hypotonic perfusate (100 mOsm) with lidocaine, rat SPIP, test vs control period
Method in brief: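 Male Wistar Han rats (299–395 g) anaesthetised with inactin (180 mg/kg i.p., 5% w/v), body temperature held at 37.5 ± 0.5 °C, arterial pressure monitored. The proximal jejunal segment (about 10 cm) was single-pass perfused at 0.2 mL/min at 37 °C. A 30-min PBS stabilisation reached steady plasma 51Cr-EDTA. Then came 60 min of isotonic pH 7.4 control buffer holding both peptides, followed by 75 min of hypotonic (100 mOsm) perfusate with lidocaine 1 mg/mL. Clearance was computed as blood-to-lumen 51Cr-EDTA transport per 100 g wet jejunal tissue, expressed as the ratio of mean test-period (60 min) to mean control-period (45 min) values. n = 6 rats.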

[8] = dissociation constant; cited from earlier work
[9] = Pefabloc SC at 0.3 mg/mL, in rat; cited from earlier work

Hexarelin
Peff ratio (baseline vs. test) [1]: no increase
concentration in perfusion solution, after [2]: 33.9 µM
concentration in perfusion solution, before [2]: 29.9 µM
basal permeability [3]: 0.0019 ± 0.0013 × 10^−4 cm/s
effect of transcellular PEs on jejunal permeability [3]: unaffected
LogP [4]: 0.73
HBA (hydrogen bond acceptor) [5]: 9
HBD (hydrogen bond donor) [5]: 11
PSA (polar surface area) [5]: 300

semaglutide
terminal half-life in plasma [6]: ~1 week
bioavailability of the given oral dose ([6]; with SNAC): 0.4%–1.0

desmopressin
bioavailability of the given oral dose [6]: 0.1%

O=C([O-])CN(CCN(CC(=O)[O-])CC(=O)[O-])CC(=O)[O-].[51Cr+3] [51Cr-EDTA, ^51chromium-labeled EDTA]
increase in CLCr-EDTA (permeability) [7]: 15 fold

C[C@H](N[C@@H](CCc1ccccc1)C(=O)O)C(=O)N1CCC[C@H]1C(=O)O [Enalaprilat]
concentration in perfusion solution, after [2]: 84.8 µM
concentration in perfusion solution, before [2]: 83.9 µM
basal permeability [3]: 0.013 ± 0.009 × 10^−4 cm/s
effect of transcellular PEs on jejunal permeability [3]: substantially increased
LogP [4]: −0.13
pKa (footnote a, Acid) [8]: 7.84
pKa (footnote b, Base) [8]: 3.17
HBA (hydrogen bond acceptor) [5]: 6
HBD (hydrogen bond donor) [5]: 3

Cl.NCCc1ccc(S(=O)(=O)F)cc1 [Pefabloc SC]
inhibition of the intestinal degradation of hexarelin [9]: completely inhibits
